The text below walks through data of ChEMBL document CHEMBL3853338 (Bioorg Med Chem Lett, 2016).

SMILES strings stand for the structures. Calls of active or inactive are those of the source. No cut-off for these calls is given here.

Series [1] can be described thus: Plasma concentration in Sprague-Dawley rat plasma at 10 mg/kg, iv after 30 mins by LC-MS/MS analysis. The class given is ADME, organism-based. The method, boiled down:
(§1)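 Healthy male Sprague Dawley rats, n = 3 per time point, given 10 mg/kg IV; brain and plasma sampled at 30, 90 and 180 min post dose; drug levels by LC–MS/MS (plasma ng/ml, brain ng/g). AUC summed from straight-line segments joining the three time points.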

The nature of series [2]: Plasma concentration in Sprague-Dawley rat plasma at 10 mg/kg, iv after 90 mins by LC-MS/MS analysis. The class given is ADME, organism-based. In outline:
as §1

Series [3] is described as follows: Plasma concentration in Sprague-Dawley rat plasma at 10 mg/kg, iv after 180 mins by LC-MS/MS analysis. The class given is ADME, organism-based. In outline: as §1
A short description of series [4]: Drug level in Sprague-Dawley rat brain at 10 mg/kg, iv after 30 mins by LC-MS/MS analysis. Particulars: read-out: Drug uptake. In kind it is ADME, organism-based. In outline:
as §1

The nature of series [5]: Drug level in Sprague-Dawley rat brain at 10 mg/kg, iv after 90 mins by LC-MS/MS analysis. The class given is ADME, organism-based. Particulars: read-out: Drug uptake. The method, boiled down:
as §1

Series [6] is described as follows: Drug level in Sprague-Dawley rat brain at 10 mg/kg, iv after 180 mins by LC-MS/MS analysis. The class given is ADME, organism-based. Particulars: read-out: Drug uptake. The method, boiled down:
as §1

A short description of series [7]: Ratio of AUC in brain to plasma of Sprague-Dawley rat at 10 mg/kg, iv after 30 to 180 mins by LC-MS/MS analysis. Particulars: read-out: Ratio AUC. The class given is ADME, organism-based. In outline:
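Male Sprague Dawley rats (n = 3 per time point) dosed IV at 10 mg/kg; brain and plasma taken 30, 90, 180 min after dosing and assayed by LC–MS/MS; three-point linear-segment AUCs computed; ratio = AUCbrain divided by AUCplasma.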

For series [8], the system named is U-87MG ATCC. Description: Induction of DNA alkylation in human U87MG cells assessed as increase in O6-MedG formation at 10 to 100 uM after 3 hrs by LC-MS/MS analysis. The class given is cell-based. In outline: (§2)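 U87 MG cells incubated with 10 or 100 µM for 3 h at 37 °C, washed, lysed; genomic DNA isopropanol-extracted, hydrolysed 30 min at 37 °C with nuclease P1 and alkaline phosphatase (ammonium acetate/ZnCl2, pH 5.3); [H]O6-MedG internal standard added; O6-MedG peak area by LC–MS/MS.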

Series [9] has as its system U-87MG ATCC. Description: Induction of DNA alkylation in human U87MG cells assessed as increase in N7-MedG formation after 3 hrs by LC-MS/MS analysis. The class given is cell-based.
The subject of series [10] is U-87MG ATCC. Nature of the series: Antitumor activity against human U87MG cells orthotopically xenografted in Harlan nude mouse brain assessed as induction of slow tumor growth at 50 umol/kg, iv administered once daily for 5 days. In kind it is functional, organism-based. In outline:
(§3)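 Orthotopic model: one million luciferase-expressing U87 MG cells surgically implanted into brains of female Harlan nude mice; dosing from day 26 (mean tumor 10.1 mm3), IV in 50% PEG400, once daily ×5; vehicle group dosed IV. Tumor volume by MRI, body weight and mortality tracked; survival followed to day 63, log-rank Mantel–Cox test.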
In general terms: Xenograft models place foreign cells or tissue in a host animal.

In series [11] the test system is U-87MG ATCC. Nature of the series: Antitumor activity against human U87MG cells orthotopically xenografted in Harlan nude mouse brain assessed as increase in mouse survival at 50 umol/kg, iv administered once daily for 5 days. The class given is functional, organism-based. The method, boiled down: as §3
For the next series, the system named is Rattus norvegicus. Description: Increase in O6-MedG formation in rat brain at 51.5 to 206 umol/kg, iv measured 3 hrs post dose by LC-MS/MS analysis. In kind it is functional, organism-based. In outline: (§4)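 Rats (n = 1 per compound per dose) dosed IV at 10, 20 and 40 mg/kg; brain collected 3 h post dose; brain drug concentration and O6-MedG (peak area) measured by LC–MS/MS.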

Series [12] is described as follows: Drug level in rat brain at 103 umol/kg, iv measured 3 hrs post dose by LC-MS/MS analysis. In kind it is ADME, organism-based. The settings on record: in vivo. The method, boiled down:
as §4

A short description of series [13]: Fraction unbound in mouse brain assessed as compound level in insoluble tissue fraction at 10 uM after 1 hr by LC-MS/MS analysis. The settings on record: in the assay text read “soluble supernatant fraction” for “insoluble tissue fraction”. In kind it is ADME, tissue-based. In outline: (§5)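 Compound at 10 µM incubated 1 h at 37 °C with homogenized mouse brain tissue in HBSS (1% final DMSO); after centrifugation, percent of compound in insoluble tissue fraction and soluble supernatant determined by LC–MS/MS.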

A short description of series [14]: Drug level in mouse brain assessed as compound level in soluble tissue fraction at 10 uM after 1 hr by LC-MS/MS analysis. The class given is ADME, tissue-based. The method, boiled down:
as §5

Series [15] in a line: Ratio of AUC in human brain to plasma by reversed-phase HPLC analysis.
Series [16] in a line: Ratio of AUC in brain to plasma of Sprague-Dawley rat administered as single dose.
Series [17] in a line: Ratio of temozolomide AUC to compound AUC for drug level in brain of Sprague-Dawley rat. Particulars: in vivo. The class given is ADME.
Series [18] is described as follows: Cytotoxicity against human U87MG cells assessed as inhibition of cell growth at 100 uM after 72 hrs by MTS assay. The class given is functional, U-87MG ATCC. The settings on record: U-87 MG, read-out: GI. In outline: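 U87 MG cells exposed to 100 µM compound for 72 h; growth read by MTS CellTiter 96 assay; treated-cell mean growth (n = 3) divided by vehicle-treated growth (n = 3, set to 100%); SD of three replicates.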
On the technique in general: Formazan colour is commonly taken as a measure of viable cells.

A short description of series [19]: Drug level in rat brain at 106 umol/kg, iv measured 3 hrs post dose by LC-MS/MS analysis. In kind it is ADME, organism-based. Particulars: in vivo. In outline:
as §4

The nature of series [20]: AUC in Sprague-Dawley rat plasma at 10 mg/kg, iv after 30 to 180 mins by LC-MS/MS analysis. The class given is ADME, organism-based. The settings on record: in vivo. In outline: as §1
A short description of series [21]: AUC in Sprague-Dawley rat brain at 10 mg/kg, iv after 30 to 180 mins by LC-MS/MS analysis. The class given is ADME, organism-based. In outline: as §1
Series [22] deals with U-87MG ATCC. Nature of the series: Induction of DNA alkylation in human U87MG cells assessed as increase in O6-MedG formation at 10 uM after 3 hrs by LC-MS/MS analysis. The class given is cell-based. In outline:
as §2

For `Cn1nnc2c(C(N)=O)ncn2c1=O` [TEMOZOLOMIDE], the values for the concentration at 0.5 h in [1] and in series [4] were 12800 ng/mL and 4210 ng/g, respectively. Further, the concentration at 1.5 h in [2] amounted to 6480 ng/mL; in series [5] it was 2300 ng/g. Further, the concentration at 3 h turned out to be 3100 ng/mL in series [3] and 912 ng/g in series [6]. Also, the Kp in series [7] stood at 0.34; in series [15], 20; in [16] it was 35. Also, the Activity result in the series with U-87MG ATCC [8] was “Dose-dependent effect”. Also, the outcome in the series with U-87MG ATCC [9], in the series with U-87MG ATCC [10], with U-87MG ATCC [11] and in the series with Rattus norvegicus was Active. In addition, the Drug uptake result in [12] is recorded as “Active”; in series [14] it was 50%. The fraction unbound at 1 h, 10 µM in [13] came out at 0.5.
Take `Cc1ccc2c(c1)c1c(n2C)CN(C(=O)c2nc[nH]c2N)CC1`: in series [13], the fraction unbound at 1 h, 10 µM was 0.01. Also, the Drug uptake in series [14] is 1%.
For the molecule `Cc1ccc2c(c1)c1c(n2C)CN(C(=O)c2ncn3c(=O)n(C)nnc23)CC1`, the concentration at 0.5 h in series [1] is 483 ng/mL; in series [4] it was 2020 ng/g. Besides, the concentration at 1.5 h in series [2] amounted to 256 ng/mL; in [5], 945 ng/g. Moreover, the concentration at 3 h in series [3] was 119 ng/mL; in series [6] it was 372 ng/g. Moreover, the Kp in series [7] was found to be 3.79. In series [17], the “Ratio AUC” value came to 2.3. The result in the series with U-87MG ATCC [8] was Active. Further, the inhibition of growth at 100 µM in series [18] stood at 27.3%. Also, the Drug uptake result is “Active” in [19] and 2% in series [14]. Also, the free fraction (fraction unbound) at 1 h, 10 µM in series [13] amounted to 0.02. Moreover, the AUC was 650 ng·h/g in series [20] and 2470 ng·h/mL in series [21].
As for `Cc1ccc2c(c1)c1c(n2CCNC(=O)c2ncn3c(=O)n(C)nnc23)CCN(C)C1`, the concentration at 0.5 h in [1] turned out to be 850 ng/mL; in series [4], 517 ng/g. Moreover, the concentration at 1.5 h in series [2] is 387 ng/mL; in [5] it was 243 ng/g. In addition, the figures for the concentration at 3 h in [3] and in series [6] were 67.1 ng/mL and 101 ng/g, respectively. The Kp in [7] was determined as 0.67. Further, in series [17], the “Ratio AUC” value was 8.9. Moreover, in the series with U-87MG ATCC [8], the result was Active. For the same molecule, the AUC in [20] is 959 ng·h/g; in [21] it was 638 ng·h/mL.
`Cc1ccc2[nH]c3c(c2c1)CN(CCNC(=O)c1ncn2c(=O)n(C)nnc12)CC3`: the figures for the concentration at 0.5 h in series [1] and in series [4] were 1090 ng/mL and 1100 ng/g, respectively. For the same molecule, the concentration at 1.5 h in series [2] stood at 302 ng/mL; in series [5], 142 ng/g. The concentration at 3 h stood at 99.2 ng/mL in [3] and 32.7 ng/g in [6]. Also, the Kp in [7] is 0.75. Also, the “Ratio AUC” value in series [17] is recorded as 7.5. The result in the series with U-87MG ATCC [8] was Active. Moreover, the AUC came to 998 ng·h/g in series [20] and 750 ng·h/mL in [21].
For the molecule `Cn1nnc2c(C(=O)N3CCc4c(n(C5CC5)c5c(Cl)cc(Cl)cc45)C3)ncn2c1=O`, the values for the concentration at 0.5 h in series [1] and in series [4] were 531 ng/mL and 4950 ng/g, respectively. In addition, the values for the concentration at 1.5 h in series [2] and in series [5] were 438 ng/mL and 4830 ng/g, respectively. Besides, the concentration at 3 h in series [3] came to 347 ng/mL; in series [6], 3570 ng/g. In series [7], the Kp worked out at 10.4. For the same molecule, in [17], the “Ratio AUC” value is 0.5. In addition, the outcome in the series on U-87MG ATCC [22] was Active. Further, in series [13], the fraction unbound at 1 h, 10 µM came out at 0.03. Besides, the Drug uptake in [14] was determined as 3%. Further, the AUC in series [20] turned out to be 1070 ng·h/g; in series [21], 11200 ng·h/mL.
For the molecule `NC(=O)c1[nH]cnc1N`, in [13], the fraction unbound at 1 h, 10 µM stood at 0.48. Further, the Drug uptake in series [14] turned out to be 48%.
With `Cc1ccc2c(c1)c1c(n2C)CCN(CCNC(=O)c2ncn3c(=O)n(C)nnc23)C1`, the figures for the concentration at 0.5 h in series [1] and in [4] were 3630 ng/mL and 3150 ng/g, respectively. Also, the concentration at 1.5 h in [2] amounted to 2140 ng/mL; in [5] it was 1700 ng/g. Moreover, the concentration at 3 h in series [3] is 539 ng/mL; in [6], 401 ng/g. Moreover, in series [7], the Kp is 0.82. In series [17], the “Ratio AUC” value was 1.4. Also, the outcome with U-87MG ATCC [8] was Active. The AUC in series [20] came out at 4890 ng·h/g; in series [21], 4010 ng·h/mL.
Consider `CN1CCc2c(n(CCNC(=O)c3ncn4c(=O)n(C)nnc34)c3ccc(Cl)cc23)C1`, for which the concentration at 0.5 h came out at 399 ng/mL in series [1] and 574 ng/g in series [4]. Further, the concentration at 1.5 h in series [2] came to 123 ng/mL; in series [5], 162 ng/g. Further, the concentration at 3 h is 43.7 ng/mL in series [3] and 47.5 ng/g in series [6]. Further, in series [7], the Kp came to 1.36. In [17], the “Ratio AUC” value was 10.8. In addition, the fraction unbound at 1 h, 10 µM in series [13] was 0.11. The Drug uptake in series [14] is 11%. Further, the AUC in [20] worked out at 386 ng·h/g; in series [21], 525 ng·h/mL.
As to `CN1CCc2c(n(CCNC(=O)c3nc[nH]c3N)c3ccc(Cl)cc23)C1`, the fraction unbound at 1 h, 10 µM in series [13] was 0.07. The Drug uptake in series [14] was determined as 7%.
Regarding `Nc1[nH]cnc1C(=O)N1CCc2c(n(C3CC3)c3c(Cl)cc(Cl)cc23)C1`, the free fraction (fraction unbound) at 1 h, 10 µM in [13] stood at 0.01. The Drug uptake in series [14] is 1%.

In general, fraction unbound refers to free concentration divided by total concentration.
